Source: PubChem BioAssay (several laboratories)
Hits are enriched below; roughly 0.99% of the tested compounds scored in any of these assays.
FN deposition inh: fibronectin deposition inhibition | AH1F fibroblasts, Alexa488-fibronectin deposition fluorescence, overnight | inhibition, % at 12.6 µM | hit rate 0.086% among 350,000;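 active = mean inhibition across replicates of 30% or more, regardless of how many single replicates reach that level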;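 also: positive control wells lacked labelled fibronectin entirely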
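material = AH1F fibroblast monolayer depositing Alexa488-labelled fibronectin into matrix | amount = 10000 AH1F cells/well | buffer or medium = DMEM plus 2% serum, read in PBS | incubation = 1 h cell adhesion before compound, then overnight fibronectin incubation | detection = fluorescence at 485 nm excitation, 525 nm emission | evaluation = percent inhibition as loss of matrix-bound fibronectin fluorescence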
GC-A act: GC-A (human) enzyme activation | P16066 | HEK293 GC-A cells, cGMP TR-FRET, EC30 ANP; 0% at EC30 ANP, 100% saturating ANP | activation, % at 10 µM | hit rate 0.14% among 370,000; in the data active = activation above about 40%
CaV13 ICDI inh: Disruptors of the CACNA1D IQ motif to Ca2+-dependent inactivation inhibitor domain association, primary screening, Förster resonance energy transfer in intact living …. AID 743397. hit rate 0.098% among 340,000. inhibition, % at 12.3 µM. HEK cells, CFP/YFP FRET ICDI-IQ, plate reader, 10 min; percent FRET-ratio fall versus neutral wells;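 active = mean replicate inhibition of at least 30% and at least 1% of replicates passing that level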;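 also: 0% = median of the neutral control wells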
CASP6 VEID inh: blocks human caspase-6 cleavage activity | inhibition, % at 12.5 µM | purified caspase-6, Z-VEID-R110 cleavage fluorescence | hit rate 0.53% among 350,000;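 active = mean inhibition across replicates at least about 35%, with every replicate also reaching that limit, limit read from the data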;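 also: 0% = median of neutral control wells and 100% = no fluorescence left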
NPR2 activator: GC-B (human) receptor activation; P20594; HEK293-GC-B cells, CNP EC30, cGMP TR-FRET; 0% at EC30 CNP, 100% saturating CNP; activation, % at 10 µM; hit rate 0.11% among 370,000; AID 1920062;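 active = activation at 10 µM reaching about 35% in either raw or pattern-adjusted values, limit read from the data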
NSD2 HMT inh: NSD2 (human) methyltransferase inhibition; O96028; NSD2 peptide methylation, AlphaScreen, 120 min; inhibition, % at 12.5 µM; hit rate 0.54% among 310,000; AID 743445; in the data active = inhibition above about 50%
* hit, by the source's call; x = no result given; + = active, no number.

SMILES	FN deposition inh	GC-A act	CaV13 ICDI inh	CASP6 VEID inh	NPR2 activator	NSD2 HMT inh
CC(C)C#Cc1ccc2c(c1)O[C@H](CN(C)C(=O)Cc1ccccn1)[C@H](C)CN([C@@H](C)CO)S2(=O)=O	-6.3	x	x	0.1	x	x
Cc1ccc(S(=O)(=O)Nc2ccc3c(c2)C(=O)N([C@@H](C)CO)C[C@H](C)[C@@H](CN(C)Cc2ccc(C(=O)O)cc2)OCCCC[C@H](C)O3)cc1	1.5	x	x	0.5	x	x
CN(C)c1ccc(/C=C/C(=O)c2ccc(O)cc2)cc1	-2.9	-2.5	-39.2	-1.5	-5.5	x
O=C(O)c1cnn2c1C(=O)N(Cc1cccs1)CC2	7.0	-1.4	-4.2	63.7*	-3.4	8.4
COc1ccc2sc(-c3ccc(S(C)(=O)=O)cc3)c(C(=O)NCCc3c[nH]c4ccccc34)c2c1	-0.4	30.1	-5.4	-1.0	39.0*	x
Cn1c(SCc2ccc(C#N)cc2)nnc1-c1ccncc1	4.7	10.0	-2.1	-1.6	2.7	0.1
COc1ccc(NC(=O)N(C)C[C@@H]2Oc3ccc(NS(=O)(=O)c4cccs4)cc3CC(=O)N([C@@H](C)CO)C[C@H]2C)cc1	-4.8	x	x	x	x	x
COc1ccccc1C1C2=C(CC(C)(C)CC2=O)N(CC(=O)O)C2=C1C(=O)CC(C)(C)C2	-0.8	-4.5	35.6*	-0.2	1.6	-1.3
Cn1c(=NC(=O)CCS(=O)(=O)c2ccccc2)sc2cc(F)ccc21	-2.6	61.8*	x	7.5	34.9	-0.7
Fc1cccc(Nc2nc(-c3ccncc3)nc3ccccc23)c1	-0.2	5.1	-14.8	53.0*	0.8	-1.0
CC(=O)N(Cc1ccc(F)cc1)c1cccc(C)c1C	0.3	-11.8	-17.7	0.3	-2.5	-1.6
CC1(C)Cc2c(sc(NC(=O)c3ccco3)c2C(=O)O)CO1	x	1.8	-9.1	37.5*	2.4	x
Nc1cccnc1Oc1ccc(F)cc1F	-1.3	2.5	-1.2	45.5*	2.8	-3.5
COc1ccc(C2C3=C(CC(C)(C)CC3=O)N(C)C3=C2C(=O)CC(C)(C)C3)cc1	0.7	5.1	+	-0.8	1.6	-6.2
CCC(=O)NC(=S)NNC(=O)c1ccc(O)cc1	x	0.7	-6.8	-4.2	85.1*	-0.1
CCc1oc(C(=O)O)cc1CN(CC)CC	0.0	3.3	x	-0.8	6.3	7.3
O=C(Nc1cc(Cl)cc(Cl)c1)c1coc(=O)c(Br)c1	-5.3	12.9	-20.6	70.2*	6.4	1.9
CN(C)C(=O)c1ccc(-c2ccc([C@H]3[C@@H](CO)N4CCCCN(C(=O)C5CCC5)C[C@H]34)cc2)cc1	x	x	x	1.6	x	x
CCOc1ccc2nc(NCCCNC(=O)c3cc(OC)c(OC)c(OC)c3)c(C#N)cc2c1	-0.1	-4.2	+	0.0	-10.8	-12.9
CN(C)C(=O)C[C@H]1CC[C@@H]2[C@H](COC[C@H](O)CN2Cc2nccs2)O1	4.0	x	x	0.0	x	x
Cc1ccc(C)n1-c1sc2c(c1C(=O)O)CCCC2	8.4	-6.0	-2.7	51.9*	1.1	x
CO[C@@H]1CN(C)C(=O)c2ccc(NS(=O)(=O)c3ccccc3)cc2OC[C@H](C)NC[C@@H]1C	-2.7	x	x	x	x	x
OC(COc1cccc2ccccc12)CN1CCOCC1 (stereo unspecified)	x	-3.0	-5.4	-2.7	0.8	-0.5
Cc1ccc(S(=O)(=O)Nc2ccc3c(c2)CC(=O)N([C@H](C)CO)C[C@@H](C)[C@@H](CN(C)S(C)(=O)=O)O3)cc1	6.7	x	x	1.8	x	x
Cc1oc(/N=C/c2ccc(F)cc2)c(C#N)c1C	1.4	5.3	82.3*	4.5	-0.5	-1.8
SMILES	FN deposition inh	GC-A act	CaV13 ICDI inh	CASP6 VEID inh	NPR2 activator	NSD2 HMT inh
C[C@H]1CN([C@@H](C)CO)C(=O)c2cccc(NC(=O)c3ccc(-c4nccs4)cc3)c2O[C@H]1CN(C)S(=O)(=O)c1cn(C)cn1	3.0	x	x	4.9	x	x
O=C(O)CN1C(=O)/C(=C\c2cc([N+](=O)[O-])ccc2OCc2ccccc2Cl)SC1=S	7.0	-0.8	-3.0	35.6*	0.5	x
Cn1c(N)c(C#N)c2c(c1=S)COC(C)(C)C2	x	11.8	x	x	3.1	-4.0
C=CCn1c(=O)n2ncnc2c2c3c(sc21)CCCC3	x	17.3	-6.2	5.7	1.1	2.0
COc1cccc(C(=O)OCC(=O)NC23CC4CC(CC(C4)C2)C3)c1	x	-3.0	-6.5	-1.5	-1.0	-2.7
COc1cccc(C(=O)N2CCN(Cc3ccc(OC)cc3OC)CC2)c1	2.0	0.4	-1.7	41.5*	-0.4	-1.3
O=C(CN1CCN(Cc2ccccc2)CC1)NCC1COc2ccccc2O1 (stereo unspecified)	x	-4.7	-5.6	1.3	-0.3	4.7
CC(C)CCn1c(CN2CC(C)OC(C)C2)nc2c1c(=O)n(C)c(=O)n2C (stereo unspecified)	5.1	-0.9	37.2*	-0.7	-4.9	x
CSc1ccccc1NC(=O)CN(C)C(=O)/C=C/c1ccccc1	-16.2	-0.8	-3.4	36.1*	6.3	11.3
Cc1cc(Nc2cc(Cl)cc(Cl)c2)cc(=O)n1-c1cc(Cl)cc(Cl)c1	-2.3	21.2	x	8.5	28.1*	x
CC(C)NC(=O)N(C)C[C@H]1Oc2ccc(NC(=O)CCCN(C)C)cc2C(=O)N([C@@H](C)CO)C[C@H]1C	x	x	x	-1.0	x	x
CCc1noc(C)c1C(=O)Nc1ccc(S(=O)(=O)N2CCCC(C)C2)cc1 (stereo unspecified)	x	1.3	-5.7	42.0*	4.9	-2.0
CC(=O)NC1=C(N(C)C2CCS(=O)(=O)C2)C(=O)c2ccccc2C1=O (stereo unspecified)	9.4	-3.0	-4.8	31.2	0.0	106.5*
CCSc1nnc(NC(=O)CSc2sc3c(O)cc(=O)[nH]c3c2C#N)s1	-6.0	-0.9	-4.0	44.1*	0.2	33.4
COCC#Cc1ccc2c(c1)O[C@@H](CN(C)C(=O)Nc1ccc(OC)cc1)[C@@H](C)CN([C@@H](C)CO)S2(=O)=O	8.3	x	x	-0.4	x	x
O=c1c2ccccc2sn1-c1cc(S(=O)(=O)N2CCOCC2)ccc1N1CCOCC1	49.5*	1.8	-4.8	x	7.3	1.9
